# Laboratory results reported in ChEMBL document CHEMBL1255328, “Transcriptional and translational control of the mlr operon, which confers resistance to seven classes of protein synthesis inhibitors” (2008).
# Legend:
# Staphylococcus aureus [1] = assay: Antimicrobial activity against methicillin-resistant Staphylococcus aureus CM05 by broth microdilution method; assay type: functional
# How it was run: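 Clinical MRSA strain CM05. MICs determined by broth microdilution following accepted recommendations.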
# Staphylococcus aureus [2] = assay: Antimicrobial activity against Staphylococcus aureus RN4220 harboring plasmid LI50 by broth microdilution method; assay type: functional
# How it was run: (§1)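 S. aureus RN4220 carrying the relevant shuttle plasmid, introduced by electroporation and selected on LB agar with 10 µg/ml chloramphenicol. MICs by broth microdilution per accepted recommendations. Disk diffusion: ca. 10^7 cells in 4 ml 0.6% soft agar over 1.5% LB agar with 10 µg/ml chloramphenicol. Paper disks (5 mm) held 20 µg erythromycin or 30 µg florfenicol. Plates incubated overnight at 37°C and photographed.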
# Staphylococcus aureus [3] = assay: Antimicrobial activity against Staphylococcus aureus RN4220 harboring plasmid MS2 by broth microdilution method; assay type: functional; how it was run: as §1
# Staphylococcus aureus [4] = assay: Antimicrobial activity against erm(B)-deficient Staphylococcus aureus RN4220 harboring cfr gene by broth microdilution method; assay type: functional; how it was run: as §1
# Staphylococcus aureus [5] = assay: Antimicrobial activity against cfr-deficient Staphylococcus aureus RN4220 harboring erm(B) gene by broth microdilution method; assay type: functional; how it was run: as §1
# Staphylococcus aureus [6] = assay: Antimicrobial activity against Staphylococcus aureus RN4220 harboring erm(B) and cfr gene by broth microdilution method
# Staphylococcus aureus [7] = assay: Antimicrobial activity against erm(B) and cfr-deficient Staphylococcus aureus RN4220 harboring plasmid LI50 by broth microdilution method
# Staphylococcus aureus [8] = assay: Antimicrobial activity against Staphylococcus aureus RN4220 harboring cfr gene with mutagenized first codon CAG; assay type: functional; how it was run: as §1
# Staphylococcus aureus [9] = assay: Antimicrobial activity against Staphylococcus aureus RN4220 harboring cfr gene with mutagenized second codon CAG; assay type: functional; how it was run: as §1
# Staphylococcus aureus [10] = assay: Antimicrobial activity against methicillin-resistant Staphylococcus aureus RN4220 harboring erm(B) and cfr gene assessed as modification of A2058 site in 23S rRNA; assay type: functional
# Staphylococcus aureus [11] = assay: Antimicrobial activity against methicillin-resistant Staphylococcus aureus RN4220 harboring erm(B) and cfr gene assessed as modification of A2503 site in 23S rRNA; assay type: functional
# Staphylococcus aureus [12] = assay: Antimicrobial activity against methicillin-resistant Staphylococcus aureus CM05 assessed as modification of A2058 site in 23S rRNA; assay type: functional
# Staphylococcus aureus [13] = assay: Antimicrobial activity against methicillin-resistant Staphylococcus aureus CM05 assessed as modification of A2503 site in 23S rRNA; assay type: functional
# Staphylococcus aureus [14] = assay: Antimicrobial activity against Staphylococcus aureus RN4220 harboring erm(B) promoter-deficient plasmid MS2 by broth microdilution method
Compound,MIC (Staphylococcus aureus [1]),MIC (Staphylococcus aureus [2]),MIC (Staphylococcus aureus [3]),MIC (Staphylococcus aureus [4]),MIC (Staphylococcus aureus [5]),MIC (Staphylococcus aureus [6]),MIC (Staphylococcus aureus [7]),MIC (Staphylococcus aureus [8]),MIC (Staphylococcus aureus [9]),Activity (Staphylococcus aureus [10]),Activity (Staphylococcus aureus [11]),Activity (Staphylococcus aureus [12]),Activity (Staphylococcus aureus [13]),MIC (Staphylococcus aureus [14])
O=C(N[C@H](CO)[C@H](O)c1ccc([N+](=O)[O-])cc1)C(Cl)Cl [CHLORAMPHENICOL],64 µg/mL,–,–,–,–,–,–,–,–,–,–,–,–,–
CCC[C@@H]1C[C@@H](C(=O)N[C@@H]([C@H]2O[C@H](SC)[C@H](O)[C@@H](O)[C@H]2O)[C@H](C)Cl)N(C)C1 [CLINDAMYCIN],> 1020 µg/mL,< 1 µg/mL,> 1020 µg/mL,1020 µg/mL,> 1020 µg/mL,> 1020 µg/mL,< 1 µg/mL,–,–,–,–,–,–,–
CC[C@H]1OC(=O)[C@H](C)[C@@H](O[C@H]2C[C@@](C)(OC)[C@@H](O)[C@H](C)O2)[C@H](C)[C@@H](O[C@@H]2O[C@H](C)C[C@H](N(C)C)[C@H]2O)[C@](C)(O)C[C@@H](C)C(=O)[C@H](C)[C@@H](O)[C@]1(C)O [ERYTHROMYCIN],> 1020 µg/mL,0.5 µg/mL,> 1020 µg/mL,–,–,> 1020 µg/mL,0.5 µg/mL,> 1020 µg/mL,> 1020 µg/mL,23%,11%,35%,27%,0.5 µg/mL
CS(=O)(=O)c1ccc([C@@H](O)[C@@H](CF)NC(=O)C(Cl)Cl)cc1 [FLORFENICOL],–,4 µg/mL,128 µg/mL,–,–,128 µg/mL,4 µg/mL,128 µg/mL,4 µg/mL,20%,16%,32%,20%,4 µg/mL
CO[C@@H]1[C@@H](O[C@@H]2O[C@H](C)[C@@H](O[C@H]3C[C@@](C)(O)[C@@H](OC(=O)CC(C)C)[C@H](C)O3)[C@H](N(C)C)[C@H]2O)[C@@H](CC=O)C[C@@H](C)[C@@H](O)/C=C/C=C/C[C@@H](C)OC(=O)C[C@H]1OC(C)=O [JOSAMYCIN],–,–,–,64 µg/mL,> 2000 µg/mL,> 2000 µg/mL,1 µg/mL,–,–,–,–,–,–,–
CC(=O)NC[C@H]1CN(c2ccc(N3CCOCC3)c(F)c2)C(=O)O1 [LINEZOLID],8 µg/mL,–,–,–,–,–,–,–,–,–,–,–,–,–
C=C[C@]1(C)C[C@@H](OC(=O)CSCCN(CC)CC)[C@]2(C)[C@H](C)CC[C@]3(CCC(=O)[C@H]32)[C@@H](C)[C@@H]1O [TIAMULIN],512 µg/mL,1 µg/mL,128 µg/mL,–,–,–,–,–,–,–,–,–,–,–
CC[C@H]1OC(=O)C[C@@H](O)[C@H](C)[C@@H](O[C@@H]2O[C@H](C)[C@@H](O[C@H]3C[C@@](C)(O)[C@@H](O)[C@H](C)O3)[C@H](N(C)C)[C@H]2O)[C@@H](CC=O)C[C@@H](C)C(=O)/C=C/C(C)=C/[C@@H]1CO[C@@H]1O[C@H](C)[C@@H](O)[C@@H](OC)[C@H]1OC [TYLOSIN],–,2 µg/mL,> 1020 µg/mL,2 µg/mL,2000 µg/mL,6000 µg/mL,1 µg/mL,–,–,–,–,–,–,–
SPIRAMYCIN,–,–,–,128 µg/mL,> 4000 µg/mL,–,–,–,–,–,–,–,–,–
